Experimental data collected from several papers.
Each line is one published result; the experiments were not run side by side.
Target: Cyclin-dependent kinase 3 (CDK3, Homo sapiens, UniProt Q00526)

SMILES	test	conditions	remaining binding [%]
C[C@@H](c1cccc(C#N)c1)n1cc(Cl)cc(C(N)=O)c1=N	cell-free assay, competition with immobilised ligand	1 µM	100
COc1ncc2cc3ccccc3nc2c1C#N	cell-free assay, competition with immobilised ligand	5 µM	100
F[C@@H]1CCN(c2nccc(-c3cnn4ncccc34)n2)C1	binding	1 µM	100
N#Cc1ccccc1CSc1nnc2c(n1)[nH]c1ccccc12	binding, competition with immobilised ligand	10 µM	100
Cc1cnn2ncc(-c3ccnc(N(C)C)n3)c2c1	binding	1 µM	86
c1cncc(-c2cccc(Nc3nccc(NC4CCCCC4)n3)c2)c1	binding, competition with immobilised ligand	10 µM	76
O=C(NCC1CCOCC1)c1n[nH]cc1NC(=O)c1c(F)cccc1F	binding, competition with immobilised ligand	1 µM	75
C[C@H](c1ccnc(Nc2nc3ccc(-c4cc(N(C)C)ncn4)cc3[nH]2)c1)N1CCN(C(=O)CC(F)(F)F)CC1	cell-free assay, competition with immobilised ligand	0.1 µM	100
CNC(=O)[C@@H]1CC[C@@H](n2c(-c3ccc4cnccc4c3)nc3ccc(C(=O)NCc4cccc(C(N)=O)c4)cc32)C1	binding, competition with immobilised ligand	1 µM	89
CCC(=O)N[C@H]1CC[C@@H](C(=O)N(C)c2ccc(-c3nc4ccccc4o3)cc2)C1	cell-free assay, competition with immobilised ligand	1 µM	98
CN(C)c1ncc(F)c(-c2cnn3ncccc23)n1	binding	1 µM	82
Cc1c(NC(=O)c2cc(C(N)=O)nc3cc(F)ccc23)c(C(F)(F)F)nn1Cc1ccc(C#N)cc1	cell-free assay, competition with immobilised ligand	1 µM	95
CN(C)c1nccc(-c2cnc3ncccn23)n1	binding	1 µM	79
CCN1CCN(Cc2ccc(C(=O)Nc3ccc(C)c(Oc4ccc5c(c4)CC(=O)N5)c3)cc2C(F)(F)F)CC1	binding, competition with immobilised ligand	1 µM	100
O=C(NCCCN1CCOCC1)c1ccc(Nc2nccc(-c3cc4ccccc4s3)n2)cc1	binding, competition with immobilised ligand	1 µM	95
N[C@@H]1CCN(c2nccc(-c3cnn4ncccc34)n2)C1	binding	1 µM	100
C[C@@H]1CN(c2ccc3ncc(-c4ccc5[nH]nc(C6CC6)c5c4)n3n2)C[C@H](C)O1	binding, competition with immobilised ligand	0.5 µM	90
O=C1CCc2cc(Nc3cc(OC4CCOCC4)c([N+](=O)[O-])cc3Cl)ccc2N1	cell-free assay, competition with immobilised ligand	1 µM	100
O=C(c1ccc(Nc2nccc(-c3cc4ccccc4s3)n2)cc1)N1CCC(N2CCCC2)CC1	binding, competition with immobilised ligand	1 µM	98
CCCOc1ccc([C@@H]2[C@@H](C(=O)O)[C@H](c3ccc4c(c3)OCO4)CN2CC(=O)Nc2c(CC)cccc2CC)cc1	cell-free assay, competition with immobilised ligand	1 µM	100
O=C(c1ccc(Nc2ncc(Cl)c(-c3ccc(Cl)s3)n2)cc1)N1CCC(N2CCCC2)CC1	binding, competition with immobilised ligand	1 µM	47
